Test results published in ChEMBL document CHEMBL1177718, “Phosphoramidate ProTides of 2'-C-methylguanosine as highly potent inhibitors of hepatitis C virus. Study of their in vitro and in vivo properties” (J Med Chem, 2010).
Each block holds one molecule with its values, some of them ahead of it.

Key:
Hepatitis C virus = assay: Antiviral activity against HCV1b infected in human HuH7 cells assessed as inhibition of viral replication after 48 hrs by luciferase reporter gene assay; assay type: functional, organism-based, Hepacivirus hominis; details: genotype 1b, Huh-7, 48 h
Summary of the method: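 Huh7 cells carrying genotype 1b bicistronic subgenomic replicon, seeded 2 × 10⁴/well without G-418; compounds added 18-24 h later, 48 h exposure; 3× or 4× serial dilutions over 0.0001-10 μM in triplicate/quadruplicate; Renilla luciferase read-out versus untreated cells; EC₅₀ by four-parameter sigmoidal nonlinear regression; at least three independent assays.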

[1] = Cmax in ICR mouse plasma at 50 mg/kg, po by LC-MS/MS analysis; assay type: ADME, organism-based; design: dose 50 mg/kg, route oral
[2] = Cytotoxicity against human HuH7 cells after 72 hrs by celltiter-glo assay; assay type: cell-based, Huh-7
Summary of the method: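 Replicon 1b Huh7 cells seeded 2 × 10⁴/well; after 24 h, 11 serial 2× dilutions from 100 μM (three repeats each) with no-compound control; 72 h at 37 °C, CO₂, log-phase growth; viability by CellTiter-Glo luminescence; CC₅₀ = concentration giving 50% signal.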

Liver [3] = assay: AUC (0 to 24 hrs) in ICR mouse liver at 50 mg/kg, po by LC-MS/MS analysis; assay type: ADME, organism-based; design: time < 24 hr, dose 50 mg/kg, route oral; details: in vivo
Liver [4] = assay: Dose normalized AUC in ICR mouse liver at 50 mg/kg, po by LC-MS/MS analysis; assay type: ADME, organism-based; design: dose 50 mg/kg, route oral; details: in vivo
Plasma = assay: Dose normalized AUC in ICR mouse plasma at 50 mg/kg, po by LC-MS/MS analysis; assay type: ADME, organism-based; design: dose 50 mg/kg, route oral; details: in vivo
[5] = Metabolic stability in mouse plasma assessed as compound remaining at 1 ug/ml after 30 mins; assay type: ADME, cell-free; details: read-out: Stability
[6] = Metabolic stability in dog plasma assessed as compound remaining at 1 ug/ml after 30 mins; assay type: ADME, cell-free, Canis lupus familiaris; details: read-out: Stability
Summary of the method: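 Duplicate incubations; compound at final 1 μg/mL in plasma preincubated and kept at […]; samples taken at 30 or 240 min, quenched with ice-cold acetonitrile, centrifuged, supernatant diluted with water; parent quantified by LC-MS/MS (Polar-RP column, formic acid water/acetonitrile gradient, positive ion mode); % remaining reported.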

Liver [7] = assay: AUC (0 to 6 hrs) in ICR mouse liver at 50 mg/kg, po by LC-MS/MS analysis; assay type: ADME, organism-based; design: time < 6 hr, dose 50 mg/kg, route oral; details: in vivo
Homo sapiens = species: Homo sapiens; assay: Metabolic stability in human plasma assessed as compound remaining at 1 ug/ml after 30 mins
[8] = Metabolic stability in rat intestine S9 fraction assessed as compound remaining at 10 uM after 60 mins by HPLC analysis in presence of NADP; assay type: ADME, tissue-based; details: read-out: Stability
Summary of the method: (§1)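 Rat liver or intestinal S9 at 1 mg/mL final in 50 mM potassium phosphate, with or without NADPH-regenerating system (final 1.3 mM NADP, 3.3 mM glucose-6-phosphate, 0.4 U/mL G6P dehydrogenase, 3.3 mM MgCl2). Preincubated 10 min at 37 °C with shaking, started with compound at 10 μM final. Samples taken at 0 and 60 min, quenched in cold acetonitrile, centrifuged, and parent disappearance measured by HPLC.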

[9] = Metabolic stability in dog liver S9 fraction assessed as compound remaining at 10 uM after 60 mins by HPLC analysis in presence of NADP; assay type: ADME, subcellular, Canis lupus familiaris; details: read-out: Stability
Summary of the method: (§2)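 Liver or intestinal S9 at final 1 mg/mL in 50 mM potassium phosphate, with or without NADPH-regenerating system (1.3 mM NADP, 3.3 mM glucose-6-phosphate, 0.4 U/mL G6PDH, 3.3 mM MgCl₂); 10 min preincubation at 37 °C; compound at final 10 μM; samples at start and 60 min quenched in cold acetonitrile, centrifuged, HPLC; % parent remaining.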

[10] = Metabolic stability in human intestine S9 fraction assessed as compound remaining at 10 uM after 60 mins by HPLC analysis in absence of NADP; assay type: ADME, tissue-based; details: read-out: Stability; summary of the method: as §2
[11] = Metabolic stability in human liver S9 fraction assessed as compound remaining at 10 uM after 60 mins by HPLC analysis in presence of NADP; assay type: ADME, subcellular; details: read-out: Stability; summary of the method: as §2
[12] = Metabolic stability in cynomolgus monkey liver S9 fraction assessed as compound remaining at 10 uM after 30 mins by HPLC analysis in absence of NADP; assay type: ADME, subcellular, Macaca fascicularis; details: read-out: Stability
[13] = Metabolic stability in rat liver S9 fraction assessed as compound remaining at 10 uM after 60 mins by HPLC analysis in absence of NADP; assay type: ADME, subcellular; details: read-out: Stability; summary of the method: as §1
[14] = Metabolic stability in dog intestine S9 fraction assessed as compound remaining at 10 uM after 60 mins by HPLC analysis in absence of NADP; assay type: ADME, tissue-based, Canis lupus familiaris; details: read-out: Stability; summary of the method: as §2
[15] = Metabolic stability in cynomolgus monkey intestine S9 fraction assessed as compound remaining at 10 uM after 30 mins by HPLC analysis in presence of NADP; assay type: ADME, tissue-based, Macaca fascicularis; details: read-out: Stability
[16] = Metabolic stability in human intestine S9 fraction assessed as compound remaining at 10 uM after 60 mins by HPLC analysis in presence of NADP; assay type: ADME, tissue-based; details: read-out: Stability; summary of the method: as §2
[17] = Metabolic stability in dog intestine S9 fraction assessed as compound remaining at 10 uM after 60 mins by HPLC analysis in presence of NADP; assay type: ADME, tissue-based, Canis lupus familiaris; details: read-out: Stability; summary of the method: as §2
[18] = Metabolic stability in rat liver S9 fraction assessed as compound remaining at 10 uM after 60 mins by HPLC analysis in presence of NADP; assay type: ADME, subcellular; details: read-out: Stability; summary of the method: as §1
[19] = Metabolic stability in human liver S9 fraction assessed as compound remaining at 10 uM after 60 mins by HPLC analysis in absence of NADP; assay type: ADME, subcellular; details: read-out: Stability; summary of the method: as §2
[20] = Metabolic stability in dog liver S9 fraction assessed as compound remaining at 10 uM after 60 mins by HPLC analysis in absence of NADP; assay type: ADME, subcellular, Canis lupus familiaris; details: read-out: Stability; summary of the method: as §2
[21] = Metabolic stability in cynomolgus monkey liver S9 fraction assessed as compound remaining at 10 uM after 30 mins by HPLC analysis in presence of NADP; assay type: ADME, subcellular, Macaca fascicularis; details: read-out: Stability
[22] = Metabolic stability in rat intestine S9 fraction assessed as compound remaining at 10 uM after 60 mins by HPLC analysis in absence of NADP; assay type: ADME, tissue-based; details: read-out: Stability; summary of the method: as §1
[23] = Metabolic stability in cynomolgus monkey intestine S9 fraction assessed as compound remaining at 10 uM after 30 mins by HPLC analysis in absence of NADP; assay type: ADME, tissue-based, Macaca fascicularis; details: read-out: Stability
[24] = Metabolic stability in mouse plasma assessed as compound remaining at 1 ug/ml after 4 hrs; assay type: ADME, cell-free; details: read-out: Stability

EC50 (Hepatitis C virus): 1 µM
Cmax [1]: 185 ng/mL
AUC (Liver [3]): 3860 ng·h/g
AUC (Liver [4]): 77 ng·h/g
AUC (Plasma): 33 ng·h/mL
remaining at 0.5 h, 1 ug/ml [5]: 95%
remaining at 0.5 h, 1 ug/ml [6]: 95%
AUC (Liver [7]): 815 ng·h/g
remaining at 0.5 h, 1 ug/ml (Homo sapiens): 97%
Structure (SMILES): CC(C)[C@H](NP(=O)(OC[C@H]1O[C@@H](n2cnc3c(=O)[nH]c(N)nc32)[C@](C)(O)[C@@H]1O)Oc1cccc2ccccc12)C(=O)OC1CCCCC1 (some centres undefined)
CC50 at 72 h [2]: > 100 µM

Structure (SMILES): CC(C)[C@H](NP(=O)(OC[C@H]1O[C@@H](n2cnc3c(=O)[nH]c(N)nc32)[C@](C)(O)[C@@H]1O)Oc1cccc2ccccc12)C(=O)OCc1ccccc1 (some centres undefined)
remaining at 1 h, 10 µM [8]: 65%
remaining at 1 h, 10 µM [9]: 56%
EC50 (Hepatitis C virus): 0.76 µM
remaining at 1 h, 10 µM [10]: 70%
remaining at 1 h, 10 µM [11]: 0%
Cmax [1]: 504 ng/mL
remaining at 0.5 h, 10 µM [12]: 77%
CC50 at 72 h [2]: > 100 µM
remaining at 1 h, 10 µM [13]: 62%
remaining at 1 h, 10 µM [14]: 72%
remaining at 0.5 h, 10 µM [15]: 25%
remaining at 1 h, 10 µM [16]: 24%
remaining at 1 h, 10 µM [17]: 56%
AUC (Liver [4]): 97 ng·h/g
remaining at 1 h, 10 µM [18]: 8%
remaining at 1 h, 10 µM [19]: 78%
remaining at 1 h, 10 µM [20]: 75%
AUC (Plasma): 40 ng·h/mL
remaining at 0.5 h, 10 µM [21]: 0%
remaining at 1 h, 10 µM [22]: 81%
remaining at 0.5 h, 1 ug/ml [5]: 89%
remaining at 0.5 h, 10 µM [23]: 77%
remaining at 4 h, 1 ug/ml [24]: 66%
AUC (Liver [7]): 1940 ng·h/g
